# Test results published in ChEMBL document CHEMBL1137338, “Effects of substitution on 9-(3-bromo-4-fluorophenyl)-5,9-dihydro-3H,4H-2,6-dioxa-4- azacyclopenta[b]naphthalene-1,8-dione, a dihydropyridine ATP-sensitive potassium channel opener” (J Med Chem, 2006).
# Target: Sulfonylurea receptor 2, Kir6.2 (Homo sapiens, UniProt O60706+Q14654)
# Test: Ability to open human urinary bladder Kir6.2 channel containing SUR2B in Ltk cells by FLIPR assay
# Format: functional, cell-based
# Summary of the method: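 Ltk- cells stably transfected with the Kir6.2/SUR2B exon 17- splice variant. Membrane potential was followed with DiBAC dye in a 96-well cell-based kinetic fluorescence (FLIPR) assay. The highest concentration tested was 10 µM. Each compound's maximal fluorescence response was expressed as % of the response to the reference opener.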
# Sulfonylurea receptor 2, Kir6.2, sequence (Q14654 whole entry): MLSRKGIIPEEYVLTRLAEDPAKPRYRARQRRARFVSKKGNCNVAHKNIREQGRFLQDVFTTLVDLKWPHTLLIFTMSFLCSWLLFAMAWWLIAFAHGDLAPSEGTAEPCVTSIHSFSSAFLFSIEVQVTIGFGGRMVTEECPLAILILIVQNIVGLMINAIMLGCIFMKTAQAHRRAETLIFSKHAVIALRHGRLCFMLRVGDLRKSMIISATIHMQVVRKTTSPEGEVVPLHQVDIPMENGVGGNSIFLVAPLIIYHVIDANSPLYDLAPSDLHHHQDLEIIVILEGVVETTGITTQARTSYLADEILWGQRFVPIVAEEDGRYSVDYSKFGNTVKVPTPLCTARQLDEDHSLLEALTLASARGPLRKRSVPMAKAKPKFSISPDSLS
# Sulfonylurea receptor 2, Kir6.2, sequence (O60706 whole entry): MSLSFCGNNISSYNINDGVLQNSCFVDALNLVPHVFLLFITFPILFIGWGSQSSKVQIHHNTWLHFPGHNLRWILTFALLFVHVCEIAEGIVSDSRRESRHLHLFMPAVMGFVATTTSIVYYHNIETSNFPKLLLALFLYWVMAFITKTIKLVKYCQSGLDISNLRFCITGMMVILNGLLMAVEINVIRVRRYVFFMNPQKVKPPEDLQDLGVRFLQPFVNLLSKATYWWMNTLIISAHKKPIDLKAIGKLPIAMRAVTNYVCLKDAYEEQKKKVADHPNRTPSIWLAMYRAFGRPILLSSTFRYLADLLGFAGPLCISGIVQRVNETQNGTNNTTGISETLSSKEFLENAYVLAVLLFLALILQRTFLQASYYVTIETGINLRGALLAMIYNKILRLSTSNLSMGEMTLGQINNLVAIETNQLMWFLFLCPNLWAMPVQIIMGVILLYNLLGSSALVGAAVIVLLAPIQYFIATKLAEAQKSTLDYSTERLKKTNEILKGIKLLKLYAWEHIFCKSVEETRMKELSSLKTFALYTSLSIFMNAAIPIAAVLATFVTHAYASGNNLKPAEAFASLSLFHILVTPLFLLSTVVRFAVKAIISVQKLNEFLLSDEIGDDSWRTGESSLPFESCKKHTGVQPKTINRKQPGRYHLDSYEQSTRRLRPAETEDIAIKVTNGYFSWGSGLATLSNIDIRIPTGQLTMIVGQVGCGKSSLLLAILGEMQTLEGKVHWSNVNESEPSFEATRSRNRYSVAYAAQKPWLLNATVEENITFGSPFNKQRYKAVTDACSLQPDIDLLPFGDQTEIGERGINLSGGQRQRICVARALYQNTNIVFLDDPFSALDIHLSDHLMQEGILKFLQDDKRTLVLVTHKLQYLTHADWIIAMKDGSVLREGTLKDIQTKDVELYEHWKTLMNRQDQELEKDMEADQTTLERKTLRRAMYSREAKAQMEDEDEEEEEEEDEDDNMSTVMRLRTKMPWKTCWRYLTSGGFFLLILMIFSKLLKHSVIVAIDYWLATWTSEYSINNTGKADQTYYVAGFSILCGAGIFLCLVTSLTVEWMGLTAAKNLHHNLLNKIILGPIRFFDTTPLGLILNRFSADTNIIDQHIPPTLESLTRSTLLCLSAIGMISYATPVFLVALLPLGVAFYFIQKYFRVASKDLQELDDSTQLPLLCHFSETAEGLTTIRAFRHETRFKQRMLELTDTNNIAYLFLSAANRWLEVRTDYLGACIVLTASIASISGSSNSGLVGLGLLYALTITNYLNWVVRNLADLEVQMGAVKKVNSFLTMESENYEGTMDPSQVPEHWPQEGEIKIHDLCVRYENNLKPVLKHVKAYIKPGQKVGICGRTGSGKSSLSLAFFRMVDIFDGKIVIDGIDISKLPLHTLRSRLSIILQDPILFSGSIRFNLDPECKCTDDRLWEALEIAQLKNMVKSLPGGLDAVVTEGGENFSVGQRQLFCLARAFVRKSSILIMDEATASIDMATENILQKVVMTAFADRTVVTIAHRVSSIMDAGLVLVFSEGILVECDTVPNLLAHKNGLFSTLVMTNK
row,Compound,EC50 [nM]
1,CC[C@H]1C2=C(C(=O)N1C)[C@H](c1ccc(F)c(Br)c1)C1=C(O)COCC1=N2 (relative stereo),> 10000
2,CC[C@@H]1C2=C(C(=O)N1C)[C@H](c1ccc(F)c(Br)c1)C1=C(O)COCC1=N2 (relative stereo),> 10000
3,"CC1(C)OCC2=C(C1=O)C(c1ccc(F)c(Br)c1)C1=C(O)OCC1=N2 (single isomer, unassigned; (+))",26.9
4,O=C1COCC2=C1C(c1ccc(F)c(Br)c1)C1=C(O)OCC1=N2 (stereo in doubt; 6),45.7
5,C[C@@H]1OCC2=C(C1=O)[C@@H](c1ccc(F)c(Br)c1)C1=C(O)OCC1=N2 (stereo in doubt; 7a),174
6,C[C@@H]1OCC2=C(C1=O)[C@@H](c1ccc(F)c(Br)c1)C1=C(O)OCC1=N2 (stereo in doubt; 7b),513
7,C[C@@H]1OCC2=C(C1=O)[C@H](c1ccc(F)c(Br)c1)C1=C(O)OCC1=N2 (stereo in doubt; 8a),72.4
8,C[C@@H]1OCC2=C(C1=O)[C@H](c1ccc(F)c(Br)c1)C1=C(O)OCC1=N2 (stereo in doubt; 8b),295
9,CC1(C)OCC2=C(C1=O)C(c1ccc(F)c(Br)c1)C1=C(O)OCC1=N2 (stereo in doubt; 9),24
10,CC1(C)OCC2=C(C1=O)C(c1ccc(F)c(Br)c1)C1=C(O)OCC1=N2 (stereo in doubt; 9b),2820
11,C[C@@H]1OC(O)=C2C1=NC1=C(C(=O)COC1)[C@H]2c1ccc(F)c(Br)c1 (stereo in doubt; 17b),51.3
12,C[C@H]1OC(O)=C2C1=NC1=C(C(=O)COC1)[C@H]2c1ccc(F)c(Br)c1 (stereo in doubt; 18a),64.6
13,C[C@H]1OC(O)=C2C1=NC1=C(C(=O)COC1)[C@H]2c1ccc(F)c(Br)c1 (stereo in doubt; 18b),257
14,CC[C@@H]1OC(O)=C2C1=NC1=C(C(=O)COC1)[C@H]2c1ccc(F)c(Br)c1 (stereo in doubt; 20a),3.89
15,CC[C@@H]1OC(O)=C2C1=NC1=C(C(=O)COC1)[C@H]2c1ccc(F)c(Br)c1 (stereo in doubt; 20b),145
16,CCC[C@@H]1OC(O)=C2C1=NC1=C(C(=O)COC1)[C@H]2c1ccc(F)c(Br)c1 (stereo in doubt; 22a),1
17,CCC[C@@H]1OC(O)=C2C1=NC1=C(C(=O)COC1)[C@H]2c1ccc(F)c(Br)c1 (stereo in doubt; 22b),3.72
18,CCC[C@H]1OC(O)=C2C1=NC1=C(C(=O)COC1)[C@H]2c1ccc(F)c(Br)c1 (stereo in doubt; 23a),3240
19,COC[C@H]1OC(O)=C2C1=NC1=C(C(=O)COC1)[C@H]2c1ccc(F)c(Br)c1 (stereo in doubt; 25a),479
20,COC[C@H]1OC(O)=C2C1=NC1=C(C(=O)COC1)[C@H]2c1ccc(F)c(Br)c1 (stereo in doubt; 25b),22.9
21,CCCC[C@H]1OC(O)=C2C1=NC1=C(C(=O)COC1)[C@H]2c1ccc(F)c(Br)c1 (stereo in doubt; 29a),5130
22,CC(C)C[C@H]1OC(O)=C2C1=NC1=C(C(=O)COC1)[C@H]2c1ccc(F)c(Br)c1 (stereo in doubt; 31a),2510
23,CC[C@H]1OC(O)=C2C1=NC1=C(C(=O)C(C)(C)OC1)[C@H]2c1ccc(F)c(Br)c1 (stereo in doubt; 36a),437
24,CC[C@H]1OC(O)=C2C1=NC1=C(C(=O)C(C)(C)OC1)[C@H]2c1ccc(F)c(Br)c1 (stereo in doubt; 36b),550
25,CC[C@H]1OC(O)=C2C1=NC1=C(C(=O)COC1(C)C)[C@H]2c1ccc(F)c(Br)c1 (stereo in doubt; 38a),1580
26,CC[C@H]1OC(O)=C2C1=NC1=C(C(=O)COC1(C)C)[C@H]2c1ccc(F)c(Br)c1 (stereo in doubt; 38b),> 10000

row,Compound,EC50 [nM]
1,CCC[C@H]1OC(O)=C2C1=NC1=C(C(=O)COC1)[C@H]2c1ccc(F)c(Cl)c1 (stereo in doubt; 39a),3390
2,CCC[C@H]1OC(O)=C2C1=NC1=C(C(=O)COC1)[C@H]2c1ccc(F)c(I)c1 (stereo in doubt; 41a),1950
3,CCC[C@H]1OC(O)=C2C1=NC1=C(C(=O)COC1)[C@H]2c1ccc(Cl)c(Cl)c1 (stereo in doubt; 42a),1320
4,CCC[C@H]1OC(O)=C2C1=NC1=C(C(=O)COC1)[C@H]2c1ccc(Cl)c(Cl)c1 (stereo in doubt; 42b),2000
5,CCC[C@H]1OC(O)=C2C1=NC1=C(C(=O)COC1)[C@H]2c1ccc(Cl)c(Br)c1 (stereo in doubt; 43a),813
6,CCC[C@H]1OC(O)=C2C1=NC1=C(C(=O)COC1)[C@H]2c1ccc(Cl)c(Br)c1 (stereo in doubt; 43b),151
7,CCC[C@H]1OC(O)=C2C1=NC1=C(C(=O)COC1)[C@H]2c1ccc(Br)c(Cl)c1 (stereo in doubt; 44a),1050
8,CCC[C@H]1OC(O)=C2C1=NC1=C(C(=O)COC1)[C@H]2c1ccc(Br)c(Cl)c1 (stereo in doubt; 44b),437
9,CCC[C@H]1OC(O)=C2C1=NC1=C(C(=O)COC1)[C@H]2c1ccc(Br)c(Br)c1 (stereo in doubt; 45a),1150
10,CCC[C@H]1OC(O)=C2C1=NC1=C(C(=O)COC1)[C@H]2c1ccc(Br)c(Br)c1 (stereo in doubt; 45b),126
11,CCC[C@H]1OC(O)=C2C1=NC1=C(C(=O)COC1)[C@H]2c1ccc(C)c(Br)c1 (stereo in doubt; 46a),3470
12,CCC[C@H]1OC(O)=C2C1=NC1=C(C(=O)COC1)[C@H]2c1ccc(C)c(Br)c1 (stereo in doubt; 46b),219
13,CC[C@@H]1OCC(O)=C2C1=NC1=C(C(=O)COC1)[C@H]2c1ccc(F)c(Br)c1 (stereo in doubt; 70a),166
14,CC[C@@H]1OCC(O)=C2C1=NC1=C(C(=O)COC1)[C@H]2c1ccc(F)c(Br)c1 (stereo in doubt; 70b),20
15,CC[C@H]1OCC(O)=C2C1=NC1=C(C(=O)COC1)[C@H]2c1ccc(F)c(Br)c1 (stereo in doubt; 71b),> 10000
16,CC[C@H]1OCC(O)=C2C1=NC1=C(C(=O)COC1)[C@H]2c1ccc(F)c(Cl)c1 (stereo in doubt; 72a),3630
17,CC[C@H]1OCC(O)=C2C1=NC1=C(C(=O)COC1)[C@H]2c1ccc(F)c(Cl)c1 (stereo in doubt; 72b),> 10000
18,CC[C@H]1OCC(O)=C2C1=NC1=C(C(=O)COC1)[C@H]2c1ccc(F)c(I)c1 (stereo in doubt; 73a),1290
19,CC[C@H]1OCC(O)=C2C1=NC1=C(C(=O)COC1)[C@H]2c1ccc(F)c(I)c1 (stereo in doubt; 73b),2950
20,CC[C@H]1OCC(O)=C2C1=NC1=C(C(=O)COC1)[C@H]2c1ccc(Cl)c(Cl)c1 (stereo in doubt; 74a),468
21,CC[C@H]1OCC(O)=C2C1=NC1=C(C(=O)COC1)[C@H]2c1ccc(Cl)c(Br)c1 (stereo in doubt; 75a),759
22,CC[C@H]1OCC(O)=C2C1=NC1=C(C(=O)COC1)[C@H]2c1ccc(Cl)c(Br)c1 (stereo in doubt; 75b),5500
23,CC[C@H]1OCC(O)=C2C1=NC1=C(C(=O)COC1)[C@H]2c1ccc(Br)c(Cl)c1 (stereo in doubt; 76a),1620
24,CC[C@H]1OCC(O)=C2C1=NC1=C(C(=O)COC1)[C@H]2c1ccc(Br)c(Br)c1 (stereo in doubt; 77a),309
25,CC[C@H]1OCC(O)=C2C1=NC1=C(C(=O)COC1)[C@H]2c1ccc(Br)c(Br)c1 (stereo in doubt; 77b),427
